Assay results collected from several papers.
Lines come from different studies, so protocols differ.
Target: Muscarinic acetylcholine receptor M2 (CHRM2, Homo sapiens, UniProt P08172)
Tested at: 10 µM
Residues used in one study (P08172 1-466): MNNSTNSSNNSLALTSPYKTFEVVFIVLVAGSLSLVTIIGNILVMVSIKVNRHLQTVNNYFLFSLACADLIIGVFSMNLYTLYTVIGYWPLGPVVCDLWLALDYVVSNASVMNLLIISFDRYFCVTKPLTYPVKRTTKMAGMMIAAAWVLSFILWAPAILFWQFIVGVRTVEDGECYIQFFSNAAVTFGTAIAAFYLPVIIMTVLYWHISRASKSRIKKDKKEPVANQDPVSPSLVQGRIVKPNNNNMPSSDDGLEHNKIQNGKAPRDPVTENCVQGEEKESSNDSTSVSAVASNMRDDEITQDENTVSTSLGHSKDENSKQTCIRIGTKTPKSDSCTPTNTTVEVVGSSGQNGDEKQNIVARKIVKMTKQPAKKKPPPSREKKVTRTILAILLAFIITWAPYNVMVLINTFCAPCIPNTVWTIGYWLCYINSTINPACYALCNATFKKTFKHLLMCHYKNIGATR

SMILES	observed	method	measurement	result
CN1CC[C@]2(C)c3cc(OC(=O)Nc4ccccc4)ccc3N(C)[C@H]12	ligand displacement	radioligand	inhibition	0%
Nc1ncc(-c2nc(N3CCOCC3)nc(N3CCOCC3)n2)c(C(F)F)n1	cell-free assay	radioligand	remaining signal	117%
COCc1c(-c2cc3cc(C)cc(OC)c3s2)c2c(N)ncnn2c1CN1CCNC(=O)C1	ligand displacement	radioligand	inhibition	-1%
CCN(CC)CCCC[C@H](NC(=O)[C@H](CC(C)C)NC(=O)[C@H](C)NC(=O)[C@H](Cc1ccccc1)NC(=O)c1ccc(C(C)(C)C)cc1)C(=O)N[C@@H](CO)C(=O)OC	ligand displacement	radioligand	inhibition	-6%
CC(C)N1CCC[C@H]1CNC(=O)c1cn(C2CCCC2)c(=O)c2c1c1ccccc1n2C	ligand displacement	radioligand	inhibition	1%
Cn1cncc1[C@@](O)(COc1ccc(C#N)cc1-c1ccc(OC(F)(F)F)cc1)c1ccc(C#N)cc1	ligand displacement		inhibition	-11.9%
C[C@H](C(=O)N[C@H]1COc2ccccc2[C@@H]1S(C)(=O)=O)c1ccc(F)cc1	cell-free assay		inhibition	5%
Cc1c(N2CCNCC2)nc2ccc(Br)cc2c1C(=O)NC[C@H](CCC(=O)O)c1ccccc1Cl	ligand displacement		inhibition	13.8%
c1ccc(C(NCCNC(c2ccccc2)c2ccccc2)c2ccccc2)cc1	cell-free assay		inhibition	45%
Clc1ccc2c(C3CCN(CCc4c[nH]c5ccccc45)CC3)c[nH]c2c1	ligand displacement	radioligand	inhibition	15%
